Source: ChEMBL document CHEMBL1122004, “alpha-Adrenergic agents. 2. Synthesis and alpha 1-agonist activity of 2-aminotetralins” (J Med Chem, 1982)

Legend:
[1] = Alpha-1 adrenergic receptor activation causing vasoconstriction in the isolated rabbit ear artery; type: functional, tissue-based; details: Oryctolagus cuniculus
Summary of the method: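 Isolated rabbit ear artery segments with cocaine 2×10^-6 g/mL present throughout to block neuronal uptake. A cumulative norepinephrine curve (10^-8 to 3×10^-6 M) is run first to set the maximum response. After washout, a cumulative test-drug curve is run, stepping concentration once the response is stable. EC50 = concentration giving 50% of the NE maximum.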

[2] = target: Adrenergic receptor alpha-1 (Homo sapiens) (UniProt P35348+P25100+P35368); test: Dissociation constant for Alpha-1-adrenergic receptor was determined before and after addition of phentolamine; details: Oryctolagus cuniculus
Summary of the method: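 Rabbit ear artery with cocaine 2×10^-6 g/mL. After cumulative NE and test-drug curves and washout, phentolamine 10^-7 M is superfused for 30 min of equilibration. NE and test-drug curves are then repeated. K_B for phentolamine = [phentolamine]/((EC50 with phentolamine / EC50 without) − 1).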

COc1ccc(Cl)c2c1CCC(N)C2 (stereo not drawn)
EC50 [1]: 230 nM
Kb [2]: 13 nM

CCCNC1CCc2c(OC)ccc(OC)c2C1 (stereo not drawn)
EC50 [1]: 1100 nM
Kb [2]: 18 nM

Cc1ccc(C)c2c1CCC(N)C2 (stereo not drawn)
EC50 [1]: 10000 nM

CCNC1CCc2ccc(OC)c(OC)c2C1 (stereo not drawn)
EC50 [1]: > 10000 nM

CCNC1CCc2c(OC)ccc(OC)c2C1 (stereo not drawn)
EC50 [1]: 81 nM
Kb [2]: 8 nM

COc1cc2c(cc1OC)CC(N)CC2 (stereo not drawn)
EC50 [1]: > 10000 nM

CNC1CCc2c(OC)ccc(OC)c2C1 (stereo not drawn)
EC50 [1]: 86 nM
Kb [2]: 11 nM

CCNC1CCc2c(N)ccc(OC)c2C1 (stereo not drawn)
EC50 [1]: 5300 nM

COc1ccc(OC)c2c1CCC(N)C2 (stereo not drawn)
EC50 [1]: 120 nM
Kb [2]: 6 nM

CCNC1CCc2c(I)ccc(OC)c2C1 (stereo not drawn)
EC50 [1]: 21 nM
Kb [2]: 11 nM

CCNC1CCc2c(Sc3ccccc3)ccc(OC)c2C1 (stereo not drawn)
EC50 [1]: 700 nM

CCNC1CCc2c(OC)ccc(SC)c2C1 (stereo not drawn)
EC50 [1]: 140 nM
Kb [2]: 16 nM

COc1cccc2c1CC(N)CC2 (stereo not drawn)
EC50 [1]: 1700 nM
Kb [2]: 12 nM

COc1ccc(SC)c2c1CC(N)CC2 (stereo not drawn)
EC50 [1]: 12 nM
Kb [2]: 5 nM

COc1ccc(OC)c2c1CCC(N(C)C)C2 (stereo not drawn)
EC50 [1]: 81 nM
Kb [2]: 15 nM

CCNC1CCc2c(SC)ccc(OC)c2C1 (stereo not drawn)
EC50 [1]: 26 nM

CCNC1CCc2c(OC)ccc(I)c2C1 (stereo not drawn)
EC50 [1]: 64 nM
Kb [2]: 12 nM

COc1cccc2c1CCC(N)C2 (stereo not drawn)
EC50 [1]: 2200 nM
Kb [2]: 7 nM

NC1CCc2ccccc2C1 (stereo not drawn)
EC50 [1]: > 30000 nM

NC[C@H](O)c1ccc(O)c(O)c1 [NOREPINEPHRINE]
EC50 [1]: 150 nM

COc1ccc(SC)c2c1CC(N(C)C)CC2 (stereo not drawn)
EC50 [1]: 14 nM
Kb [2]: 9 nM

CCNC1CCc2c(OC)ccc(Cl)c2C1 (stereo not drawn)
EC50 [1]: 64 nM
Kb [2]: 14 nM

COc1ccc(OC)c(C(O)C(C)N)c1 (stereo not drawn) [METHOXAMINE]
EC50 [1]: 720 nM
Kb [2]: 11 nM
